Like-named read-outs stand apart in the source and are kept apart here.

The conditions of series [1]: close to the hematocrit value; cited from earlier work.
Series [2] is described as follows: In vitro hemodialysis, condition 1: buffered aqueous solution. The format is in vitro ADME. An outline of the steps: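 Closed-loop in vitro hemodialysis on an Optiflux dialyzer at ambient temperature (~22 °C). Reservoir A held 0.5 L dialysate and no blood; 5 L dialysate was pumped countercurrent from reservoir B. [14C]etelcalcetide plus urea, creatinine and vitamin B12 controls went into reservoir A, with pumps started at once. Both reservoirs were sampled over 2 h for radioactivity and etelcalcetide (acidified, 1% formic acid), then a 20-min Solvable washout.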

A short description of series [3]: Whole-blood incubations with etelcalcetide and SAPC. The format is in vitro ADME. Particulars: human whole blood; for sum total of monitored products as % of total M11: etelcalcetide 5 μM. An outline of the steps:
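Pooled human whole blood (healthy volunteers, n = 3) was incubated in duplicate with [14C]etelcalcetide, unlabelled etelcalcetide or SAPC for up to 6 h at 37 °C, then centrifuged; plasma was acidified with 1% formic acid. TCEP reduction gave total M11; M13 was estimated from the M10 standard curve. Model 1 was fitted by maximum likelihood to duplicate means.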

A short description of series [4]: Kinetic model 2 fitted simultaneously to hemodialysis conditions 2 and 3. The format is in vitro ADME, bovine. An outline of the steps:
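Kinetic model 2, an extension of the whole-blood model, was fitted simultaneously to etelcalcetide amounts in reservoirs A and B from all three hemodialysis conditions, using one rate-constant set. Each point was the mean of triplicate samples. Conjugation/deconjugation constants (kc, kdc, kb, kdb) were fixed from model 1; kAB and kBA are forward and reverse dialysis-clearance constants between reservoirs.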

For series [5] the following is noted: CKD patients on hemodialysis; cited from earlier work.
For series [6] the following is noted: cited from earlier work.
Series [7] is described as follows: Non-covalent plasma protein binding in bovine blood. Type of series: in vitro ADME. Particulars: data not shown.
Series [8] is classed as in vitro ADME. Particulars: condition 3, bovine whole blood, with 3-hour preincubation at 37 °C. An outline of the steps: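 Bovine whole blood (0.5 L) spiked with [14C]etelcalcetide was preincubated 3 h at 37 °C before closed-loop dialysis (QB 50 ml/min, QD 250 ml/min, countercurrent, 5 L dialysate). Heparin (100 U) was added hourly. Reservoirs A and B were sampled for radioactivity and etelcalcetide, followed by a Solvable washout of the dialyzer.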

Series [9] is classed as in vitro ADME, bovine. An outline of the steps:
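Same closed-loop dialyzer setup, with reservoir A holding 0.5 L bovine whole blood warmed to 37 °C. Hemodialysis began immediately after [14C]etelcalcetide and urea, creatinine and vitamin B12 controls were spiked in. Sodium heparin (100 U) was added every 30 min. Both reservoirs were sampled over 2 h for radioactivity and etelcalcetide (formic-acid acidified). Dialyzer-bound material was recovered by 20-min Solvable circulation at 50 ml/min.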

The conditions of series [10]: human blood; cited from earlier work.

Consider `CC(=O)N[C@H](CSSC[C@H](N)C(=O)O)C(=O)N[C@H](C)C(=O)N[C@H](CCCNC(=N)N)C(=O)N[C@H](CCCNC(=N)N)C(=O)N[C@H](CCCNC(=N)N)C(=O)N[C@H](C)C(=O)N[C@H](CCCNC(=N)N)C(N)=O` [etelcalcetide, Etelcalcetide], for which the blood-to-plasma ratio in series [1] was about 0.5. The “hemodialysis clearance rate relative to biotransformation (conversion to SAPC)” value in [2] (comparison of dialytic rate constant with kc) was over 16 fold. The hemodialysis clearance is 59 mL/min in series [2] (condition 1, absence of blood, from kAB, QB 50 ml/min, QD 250 ml/min); 36 mL/min in [4] (conditions 2 and 3, presence of bovine blood, from kAB, QB 50 ml/min). Moreover, the “kBA, reverse rate constant of hemodialysis clearance, reservoir B to A” value came to 0.00932 min^–1 in [2] (model 2 fit, condition 1, absence of blood, mean of triplicate samples); 0.0364 min^–1 in [4] (model 2 fit, conditions 2 and 3, bovine blood, mean of triplicate samples). Moreover, in series [3] ([14C]etelcalcetide 10 μM, up to 6 hours, LC-14C-HRMS), the “[14C]etelcalcetide biotransformation at 25 °C compared with 37 °C” value is reported as “slower”. Also, the “sum total of monitored products as % of total M11” value is “Approximately 90%” in [3] (37 °C, at 1 hour) and 77% in [3] (37 °C, at 6 hours). In addition, the “kdc, rate constant of disulfide exchange SAPC to etelcalcetide (deconjugation)” value in [3] (model 1 fit (ADAPT 5), 37 °C, mean of duplicate samples) was 0.00038 min^–1. Also, the “hemodialysis clearance as % of blood flow rate” value in series [4] (conditions 2 and 3, presence of bovine blood) is about 70%. For the same compound, the “elimination rate constant in blood as % of that in the absence of blood” value in series [4] (in vitro hemodialysis, bovine blood vs dialysate) came to 60%. The plasma half-life in [5] is over 170 h. Further, the permeability result in [6] is on record as “very low”. In series [7], the “bound non-covalently to plasma proteins” value is 40%. For the same compound, in series [8], the “proportion of the dose eliminated in 2 hours” value came to 24%. Moreover, the “14C recovered during the washout period (% of the spiked dose)” value in [9] (condition 2, Solvable washout after 2-hour hemodialysis) was 0.2 % of the spiked dose. The “intact etelcalcetide dialyzed in the first 15 minutes” value in series [9] (condition 2, bovine whole blood, no preincubation, 2.1 μM, LC-MS/MS) is recorded as 57%. The “Non-covalent binding to plasma proteins” value in series [10] was about 50%.

With vitamin B12 [reference compound], the “dose remaining in bovine blood” value in series [9] (condition 2, at 15 minutes, LC-MS/MS) came to 44%; in series [9] (condition 2, at 120 minutes, LC-MS/MS), 8%.
